From ChEMBL document CHEMBL4477235, “Evolution of a Novel, Orally Bioavailable Series of PI3Kδ Inhibitors from an Inhaled Lead for the Treatment of Respiratory Disease” (J Med Chem, 2016)
Activity calls are given as the source filed them. The rule behind the calls is not given here.

How the values were obtained:
[1] = Half life in Brown Norway rat acute OVA model of TH2-driven lung inflammation at 9 mg/kg, po pretreated for 30 mins followed by OVA challenge; format: ADME, organism-based; conditions: in vivo
[2] = biological target: Tyrosine-protein kinase BTK (Homo sapiens, UniProt Q06187); assay: Inhibition of BTK (unknown origin)
[3] = Fraction unbound in Brown Norway rat acute OVA model of TH2-driven lung inflammation at 9 mg/kg, po pretreated for 30 mins followed by OVA challenge measured 1 hr post dose by HPLC analysis; format: ADME, organism-based; conditions: in vivo
How it was run: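 Unbound concentration at 1 h post-dose estimated by an internal algorithm from binding to HPLC columns coated with HSA and α-glycoprotein.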

[4] = biological target: Phosphatidylinositol 4-kinase beta (Homo sapiens, UniProt Q9UBF8); assay: Inhibition of PIK4B (unknown origin)
[5] = biological target: Tyrosine-protein kinase Lck (Homo sapiens, UniProt P06239); assay: Inhibition of LCK (unknown origin)
[6] = Drug uptake in blood of Brown Norway rat acute OVA model of TH2-driven lung inflammation at 3 mg/kg, po pretreated for 30 mins followed by OVA challenge measured 1 hr post dose; format: ADME, organism-based; conditions: read-out: Drug uptake
How it was run: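 Sensitized Brown Norway rats given oral compound 30 min before intratracheal OVA challenge. Blood concentration taken 1 h after dosing, i.e. 30 min after challenge.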

Rattus norvegicus = assay: Anti-inflammatory activity in Brown Norway rat acute OVA model of TH2-driven lung inflammation assessed as protection against eosinophil recruitment in bronchoalveolar lavage fluid at 3 mg/kg, po pretreated for 30 mins followed by OVA challenge by DAPI staining based flow cytometry; format: functional, organism-based
How it was run: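 Male Brown Norway rats (250–300 g) sensitized i.p. with 10 μg OVA plus 20 mg Al(OH)₃ on days 1 and 7. Oral compound given 30 min before intratracheal OVA challenge on day 21 or 28, under isoflurane. BAL taken 48 h post-challenge. Leucocytes counted by flow cytometry, gated on FSC/SSC, with DAPI+ dead cells excluded.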

[7] = biological target: Phosphatidylinositol 4-kinase type 2-alpha (Homo sapiens, UniProt Q9BTU6); assay: Inhibition of PI4K2A (unknown origin)
[8] = Clearance in Sprague-Dawley rat at 1 mg/kg, iv measured up to 7 hrs by LC-MS/MS analysis relative to liver blood flow; format: ADME, organism-based; conditions: in vivo
How it was run: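 Male Sprague Dawley rats (n = 2/route), intravenous dose as a solution in DMSO/PEG200/water (5:45:50 v/v/v) at 2 mL/kg. Serial tail-vein blood sampling over 0–7 h. LC–MS/MS quantification of parent. Noncompartmental analysis.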

Homo sapiens = species: Homo sapiens; assay: Selectivity ratio of IC50 for PI3Kgamma (unknown origin) to IC50 for PI3Kdelta (unknown origin)
How it was run: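 Ratio of each isoform's HTRF IC50 to the PI3Kδ HTRF IC50. Enzymes were preincubated 15 min with 4-fold compound dilutions in HEPES pH 7.0, MgCl2, DTT buffer. […] PIP2 was 5 µM for δ and 8 µM for α/β/γ. 60 min reaction, then EDTA quench with GRP-1 PH domain/APC/Eu detection. Four-parameter fit.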

Sequence of Tyrosine-protein kinase BTK (Q06187 whole entry): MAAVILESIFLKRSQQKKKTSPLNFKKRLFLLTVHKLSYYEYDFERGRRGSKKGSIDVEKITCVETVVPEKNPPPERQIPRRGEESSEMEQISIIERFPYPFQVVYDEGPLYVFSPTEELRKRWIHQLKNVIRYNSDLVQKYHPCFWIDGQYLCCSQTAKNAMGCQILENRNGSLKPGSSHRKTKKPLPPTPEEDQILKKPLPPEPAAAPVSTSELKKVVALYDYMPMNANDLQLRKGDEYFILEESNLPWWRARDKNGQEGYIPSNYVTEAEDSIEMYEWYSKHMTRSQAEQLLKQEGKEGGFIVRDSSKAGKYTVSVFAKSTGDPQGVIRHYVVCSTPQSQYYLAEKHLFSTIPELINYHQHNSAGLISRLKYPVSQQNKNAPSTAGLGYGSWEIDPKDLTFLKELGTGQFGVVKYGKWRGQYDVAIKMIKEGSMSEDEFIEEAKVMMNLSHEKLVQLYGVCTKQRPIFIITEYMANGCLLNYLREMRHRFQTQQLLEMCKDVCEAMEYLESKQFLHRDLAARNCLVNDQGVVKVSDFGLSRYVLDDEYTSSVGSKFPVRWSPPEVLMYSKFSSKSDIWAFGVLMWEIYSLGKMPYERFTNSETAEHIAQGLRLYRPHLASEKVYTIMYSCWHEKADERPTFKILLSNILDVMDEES
Sequence of Phosphatidylinositol 4-kinase type 2-alpha (Q9BTU6 whole entry): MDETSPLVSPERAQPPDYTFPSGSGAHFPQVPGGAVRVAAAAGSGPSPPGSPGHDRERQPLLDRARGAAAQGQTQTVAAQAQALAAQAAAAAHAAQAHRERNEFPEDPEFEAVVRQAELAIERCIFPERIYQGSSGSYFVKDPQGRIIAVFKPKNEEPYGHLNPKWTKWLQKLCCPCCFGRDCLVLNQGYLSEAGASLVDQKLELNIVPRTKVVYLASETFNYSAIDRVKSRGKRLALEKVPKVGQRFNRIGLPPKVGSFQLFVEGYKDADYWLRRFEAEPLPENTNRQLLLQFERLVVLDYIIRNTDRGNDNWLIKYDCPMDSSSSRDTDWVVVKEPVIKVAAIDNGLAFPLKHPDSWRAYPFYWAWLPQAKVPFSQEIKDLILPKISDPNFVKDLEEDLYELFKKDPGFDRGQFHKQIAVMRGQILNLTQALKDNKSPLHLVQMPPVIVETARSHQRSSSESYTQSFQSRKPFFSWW
Sequence of Phosphatidylinositol 4-kinase beta (Q9UBF8 whole entry): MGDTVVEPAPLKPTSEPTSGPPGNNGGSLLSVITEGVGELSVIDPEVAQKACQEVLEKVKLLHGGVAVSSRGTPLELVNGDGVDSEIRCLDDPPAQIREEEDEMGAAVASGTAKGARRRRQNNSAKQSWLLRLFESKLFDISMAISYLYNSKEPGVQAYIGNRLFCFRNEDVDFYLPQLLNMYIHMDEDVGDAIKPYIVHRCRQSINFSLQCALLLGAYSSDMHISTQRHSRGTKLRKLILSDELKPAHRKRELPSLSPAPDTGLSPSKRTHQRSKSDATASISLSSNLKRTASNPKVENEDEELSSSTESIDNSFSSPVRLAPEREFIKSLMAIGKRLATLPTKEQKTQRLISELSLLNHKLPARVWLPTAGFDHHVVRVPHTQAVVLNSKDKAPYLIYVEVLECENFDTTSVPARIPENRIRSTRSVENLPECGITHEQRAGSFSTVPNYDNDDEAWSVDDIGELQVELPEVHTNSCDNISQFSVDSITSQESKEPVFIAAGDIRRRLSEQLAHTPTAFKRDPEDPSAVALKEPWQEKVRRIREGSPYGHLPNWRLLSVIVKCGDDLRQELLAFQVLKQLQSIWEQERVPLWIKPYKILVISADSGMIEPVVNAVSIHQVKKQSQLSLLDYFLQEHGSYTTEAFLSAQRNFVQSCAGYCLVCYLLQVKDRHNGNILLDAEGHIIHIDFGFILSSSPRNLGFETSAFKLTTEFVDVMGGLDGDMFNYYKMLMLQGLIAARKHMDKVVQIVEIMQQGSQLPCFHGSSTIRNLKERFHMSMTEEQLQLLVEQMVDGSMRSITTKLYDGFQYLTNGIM
Sequence of Tyrosine-protein kinase Lck (P06239 whole entry): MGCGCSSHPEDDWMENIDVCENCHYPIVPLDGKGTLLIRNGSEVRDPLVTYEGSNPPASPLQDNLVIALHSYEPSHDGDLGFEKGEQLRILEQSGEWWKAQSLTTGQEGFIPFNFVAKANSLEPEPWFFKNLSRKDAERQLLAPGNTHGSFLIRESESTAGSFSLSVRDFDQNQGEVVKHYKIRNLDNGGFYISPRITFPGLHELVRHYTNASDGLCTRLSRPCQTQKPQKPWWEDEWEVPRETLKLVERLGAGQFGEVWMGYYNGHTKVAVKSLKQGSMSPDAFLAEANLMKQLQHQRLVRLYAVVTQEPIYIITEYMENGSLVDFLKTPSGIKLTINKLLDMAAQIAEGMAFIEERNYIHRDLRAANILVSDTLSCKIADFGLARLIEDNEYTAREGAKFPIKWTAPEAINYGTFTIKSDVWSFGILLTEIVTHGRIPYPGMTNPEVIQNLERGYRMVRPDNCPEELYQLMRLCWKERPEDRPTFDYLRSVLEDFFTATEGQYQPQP

half-life [1]: 6.8 h | IC50 [2]: > 10 µM | Drug uptake(free) [3]: 0.22 µM | IC50 [4]: > 10 µM | IC50 [5]: > 10 µM | concentration at 1 h [6]: 190 nM | IC50 [7]: > 10 µM | CL [8]: < 20% | Ratio IC50 (Homo sapiens): 50
SMILES: COc1ncc(-c2cc3c(c(NC(=O)CN4CCOCC4)c2)COC3)cc1NS(C)(=O)=O
Activity (Rattus norvegicus): Active
